Measurements reported in ChEMBL document CHEMBL2412993, “Antiprotozoal activity of bicyclic diamines with a N-methylpiperazinyl group at the bridgehead atom” (Bioorg Med Chem, 2013).
pIC50: −log10 of the molar value. The source made the active and inactive calls. The rule behind the calls is not given here.

What was measured:
Plasmodium falciparum = experiment: Antiprotozoal activity against chloroquine- and pyrimethamine-resistant Plasmodium falciparum K1 after 48 hrs by [3H]-hypoxanthine incorporation assay; assay type: functional, organism-based
Procedure, shortened: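 Infected human red cells in RPMI 1640 with 5% Albumax, exposed to serial dilutions from 5 to 0.078 µg/mL for 48 h at 37 °C under reduced oxygen. [3H]-hypoxanthine (0.5 µCi/well) added, then a further 24 h. Cells harvested onto filters and scintillation counted as % of untreated control. IC50 taken from sigmoidal curves; duplicate, repeated once.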

[1] = Selectivity index, ratio of IC50 for rat L6 cells to IC50 for bloodstream form of Trypanosoma brucei rhodesiense STIB 900; assay type: toxicity, cell-based; details: read-out: Ratio IC50
Procedure, shortened: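 Medium was MEM with 2-mercaptoethanol and 15% heat-inactivated horse serum, dilutions 90 to 0.123 µg/mL. Wells held 10^4 STIB 900 bloodstream forms or rat L-6 myoblasts. Dye was added for a further 2–4 h, then fluorescence read (ex 536/em 588 nm) as % of control. SI is L-6 IC50 over parasite IC50.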

[2] = Selectivity index, ratio of IC50 for rat L6 cells to IC50 for chloroquine- and pyrimethamine-resistant Plasmodium falciparum K1; assay type: toxicity, cell-based; details: L6 cells versus Plasmodium falciparum K1, read-out: Ratio IC50
Procedure, shortened: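 The L-6 IC50 comes from the 72 h Alamar Blue assay on rat myoblasts (MEM, 15% horse serum, 90–0.123 µg/mL). The K1 IC50 comes from [3H]-hypoxanthine uptake by infected human red cells: 48 h exposure to 5–0.078 µg/mL, then 24 h with label. SI is L-6 IC50 over K1 IC50.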

[3] = test system: Trypanosoma brucei rhodesiense; experiment: Antiprotozoal activity against bloodstream form of Trypanosoma brucei rhodesiense STIB 900 after 72 hrs by microplate fluorometry; assay type: functional, organism-based; details: STIB 900, 72 h
Procedure, shortened: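 Bloodstream forms (10⁴/well) in MEM with 2-mercaptoethanol and 15% heat-inactivated horse serum, serial dilutions 90 to 0.123 µg/mL, 72 h at 37 °C under 5% CO₂. Alamar Blue added for a further 2–4 h. Fluorescence read at ex 536 / em 588 nm and expressed as percent of control. Melarsoprol standard.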

L6 = experiment: Cytotoxicity against rat L6 cells after 72 hrs by microplate fluorometry; assay type: cell-based; details: L6, 72 h
Procedure, shortened: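 Rat skeletal myoblasts (L-6) run in the same Alamar Blue microplate format: MEM with 2-mercaptoethanol and 15% heat-inactivated horse serum, dilutions 90 to 0.123 µg/mL, 72 h at 37 °C in 5% CO₂. Alamar Blue for a further 2–4 h, fluorescence at ex 536 / em 588 nm as percent of control. Mefloquine standard.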

[4] = test system: Trypanosoma brucei rhodesiense; experiment: Antiprotozoal activity against bloodstream form of Trypanosoma brucei rhodesiense STIB 900 infected in NMRI mouse assessed as reduction in parasitemia at 50 mg/kg, ip qd for administered 3 days post-inoculation for 4 consecutive days; assay type: functional, organism-based; parameters: dose 50 mg/kg
Plasmodium berghei [5] = experiment: Antiprotozoal activity against Plasmodium berghei ANKA infected in NMRI mouse assessed as reduction in parasitemia at 50 mg/kg, ip qd for administered starting 4 h post-infection for 4 consecutive days; parameters: scale not given: the % may be the effect or the level left; details: route intraperitoneal
Plasmodium berghei [6] = experiment: Antiprotozoal activity against bloodstream form of Plasmodium berghei ANKA infected in NMRI mouse assessed as mean survival time at 50 mg/kg, ip qd for administered starting 4 h post-infection for 4 consecutive days (reference value: 6 to 7 days); details: route intraperitoneal

Structure (SMILES): CN1CCN(C23CC(NCCCN4CCCC4)C(C(c4ccccc4)C2)C(c2ccccc2)C3)CC1 (racemic)
- pIC50 (Plasmodium falciparum): 6.17
- selectivity ratio [1]: 14.1
- selectivity ratio [2]: 33.8
- pIC50 [3]: 5.79
- pIC50 (L6): 4.65

Structure (SMILES): CN1CCN(C23CC(NC(=O)CCN4CCCCC4)C(C(c4ccccc4)C2)C(c2ccccc2)C3)CC1 (racemic)
- pIC50 (Plasmodium falciparum): 6.64
- selectivity ratio [1]: 12.1
- selectivity ratio [2]: 66.7
- pIC50 [3]: 5.90
- pIC50 (L6): 4.81

Structure (SMILES): CN1CCN(C23CC(NCCC(=O)N4CCCC4)C(C(c4ccccc4)C2)C(c2ccccc2)C3)CC1 (racemic)
- pIC50 (Plasmodium falciparum): 6.23
- selectivity ratio [1]: 42.9
- selectivity ratio [2]: 36.4
- pIC50 [3]: 6.30
- pIC50 (L6): 4.67

Structure (SMILES): CN1CCN(C23CC(NC(=O)CN4CCCCC4)C(C(c4ccccc4)C2)C(c2ccccc2)C3)CC1 (racemic)
- Activity [4]: inactive
- pIC50 (Plasmodium falciparum): 6.46
- selectivity ratio [1]: 235
- selectivity ratio [2]: 63.2
- pIC50 [3]: 7.03
- pIC50 (L6): 4.66

Structure (SMILES): CN1CCN(C23CC(NC(=O)CCN4CCCC4)C(C(c4ccccc4)C2)C(c2ccccc2)C3)CC1 (racemic)
- pIC50 (Plasmodium falciparum): 6.26
- selectivity ratio [1]: 13.6
- selectivity ratio [2]: 76.7
- pIC50 [3]: 5.51
- pIC50 (L6): 4.38

Structure (SMILES): CCN(CC)C(=O)CNC1CC2(N3CCN(C)CC3)CC(c3ccccc3)C1C(c1ccccc1)C2 (racemic)
- pIC50 (Plasmodium falciparum): 5.94
- selectivity ratio [1]: 75.9
- selectivity ratio [2]: 32.7
- pIC50 [3]: 6.30
- pIC50 (L6): 4.42

Structure (SMILES): c1ccc(C2CC3(N4CCCCC4)CCN(CCCN4CCCCC4)C2C(c2ccccc2)C3)cc1 (racemic)
- selectivity ratio [1]: 7.5

Structure (SMILES): C[C@@H]1CC[C@H]2[C@@H](C)C(=O)O[C@@H]3O[C@@]4(C)CC[C@@H]1[C@]32OO4 [ARTEMISININ]
- pIC50 (Plasmodium falciparum): 8.19
- selectivity ratio [2]: 70.4

Structure (SMILES): CCN(CC)CCC(=O)NC1CC2(N3CCN(C)CC3)CC(c3ccccc3)C1C(c1ccccc1)C2 (racemic)
- pIC50 (Plasmodium falciparum): 6.17
- selectivity ratio [1]: 15.7
- selectivity ratio [2]: 53.6
- pIC50 [3]: 5.64
- pIC50 (L6): 4.44

Structure (SMILES): CN1CCN(C23CCN(CCCN4CCCCC4)C(C(c4ccccc4)C2)C(c2ccccc2)C3)CC1 (racemic)
- pIC50 (Plasmodium falciparum): 7.30
- selectivity ratio [1]: 11.4
- selectivity ratio [2]: 577
- pIC50 [3]: 5.60
- Activity (Plasmodium berghei [5]): 11%
- pIC50 (L6): 4.54
- Time (Plasmodium berghei [6]): 4 days

Structure (SMILES): c1ccc(C2CC3(N4CCCCC4)CC(NCCCN4CCCC4)C2C(c2ccccc2)C3)cc1 (racemic)
- selectivity ratio [1]: 13.4
- pIC50 [3]: 5.69

Structure (SMILES): CN1CCN(C23CC(NC(=O)CN4CCCC4)C(C(c4ccccc4)C2)C(c2ccccc2)C3)CC1 (racemic)
- pIC50 (Plasmodium falciparum): 6.55
- selectivity ratio [1]: 111
- selectivity ratio [2]: 99.3
- pIC50 [3]: 6.60
- pIC50 (L6): 4.56

Structure (SMILES): CN1CCN(C23CCN(CCCN4CCCC4)C(C(c4ccccc4)C2)C(c2ccccc2)C3)CC1 (racemic)
- pIC50 (Plasmodium falciparum): 7.22
- selectivity ratio [1]: 16.8
- selectivity ratio [2]: 726
- pIC50 [3]: 5.59
- Activity (Plasmodium berghei [5]): 0%
- pIC50 (L6): 4.36
- Time (Plasmodium berghei [6]): 4 days

Structure (SMILES): CCN(CC)CCCC(C)Nc1ccnc2cc(Cl)ccc12 (centres undefined) [CHLOROQUINE]
- Activity (Plasmodium berghei [5]): 99.6%
- Time (Plasmodium berghei [6]): 20 days

Structure (SMILES): CCN(CC)CCCN1CCC2(N3CCN(C)CC3)CC(c3ccccc3)C1C(c1ccccc1)C2 (racemic)
- pIC50 (Plasmodium falciparum): 7.22
- selectivity ratio [1]: 26.6
- selectivity ratio [2]: 1140
- pIC50 [3]: 5.59
- Activity (Plasmodium berghei [5]): 17%
- pIC50 (L6): 4.17
- Time (Plasmodium berghei [6]): 4 days

Structure (SMILES): CCN(CC)CC(=O)NC1CC2(N3CCN(C)CC3)CC(c3ccccc3)C1C(c1ccccc1)C2 (racemic)
- pIC50 (Plasmodium falciparum): 6.43
- selectivity ratio [1]: 39.4
- selectivity ratio [2]: 71.3
- pIC50 [3]: 6.17
- pIC50 (L6): 4.58
